Bioassay records as filed in PubChem.
Hits are enriched below; roughly 4.8% of the tested compounds scored in any of these assays.
ERb SRC1 inh = inhibitors of ERβ-SRC1 coactivator interaction, primary screen, biochemical, TR-FRET, ERβ LBD, SRC-1 peptide | Estrogen receptor beta (Homo sapiens), Q92731 | TR-FRET ER-beta LBD / SRC1-Cy5 peptide binding; receptor agonist-loaded with 1 µM estradiol | inhibition, % at 25.6 µM | actives 1.3% (n = 86,000) | AID 633, 2007;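 active = compounds whose percent inhibition of the receptor-coactivator binding signal exceeds about 50% in the single-dose screen, limit read from the data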;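 note: 0% = receptor plus peptide wells without compound and 100% = peptide-only wells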
ERa coact pot = enhancers of ERα–SRC-1 coactivator binding, primary screen, biochemical, TR-FRET, ERα LBD, low estradiol; coactivator binding (% of control), % at 25.6 µM; actives 1.3% (n = 86,000); TR-FRET ERalpha-LBD/SRC-Cy5 coactivator binding, 2 h; 100 = basal binding, no effect; Estrogen receptor (Homo sapiens), P03372; AID 639, 2007; in the data active = activity above about 200%;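 note: binding measured in presence of low estradiol as agonist stimulus; 0% = peptide alone without receptor and 100% = receptor with peptide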
RORA act = activators of orphan receptor RORA, primary screen, cell-based, luminescence | Nuclear receptor ROR-alpha (Homo sapiens), P35398 | CHO-K1 Gal4-RORA LBD luciferase reporter; percent increase over mock-subtracted basal signal | activation, % at 10 µM | actives 1.5% (n = 65,000) | AID 560, 2006;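 active = activation above the mean of all tested compounds plus 3 SD, cut at about 49% in these data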;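 note: 0% = DMSO-treated RORA cells and 100% = added signal equal to DMSO minus mock-transfected cells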
Target sequence (P35398 whole entry, looked up, the tested form may be a part): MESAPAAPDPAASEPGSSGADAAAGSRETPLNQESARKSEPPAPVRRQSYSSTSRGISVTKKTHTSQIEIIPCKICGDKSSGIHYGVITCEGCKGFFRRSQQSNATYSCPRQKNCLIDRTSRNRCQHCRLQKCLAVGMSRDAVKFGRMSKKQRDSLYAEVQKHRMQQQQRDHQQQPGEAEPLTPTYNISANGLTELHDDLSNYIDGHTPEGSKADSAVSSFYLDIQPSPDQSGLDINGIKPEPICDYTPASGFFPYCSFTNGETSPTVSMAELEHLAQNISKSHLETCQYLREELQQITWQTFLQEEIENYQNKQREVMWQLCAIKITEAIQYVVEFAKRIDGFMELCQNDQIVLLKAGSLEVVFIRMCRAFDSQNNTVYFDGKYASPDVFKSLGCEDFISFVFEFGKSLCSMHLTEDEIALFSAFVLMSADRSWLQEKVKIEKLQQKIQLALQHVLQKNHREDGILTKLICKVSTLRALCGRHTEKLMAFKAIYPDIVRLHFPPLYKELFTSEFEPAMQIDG
SF-1 act = activators of human SF-1, primary screen, cell-based, CHO-K1, Gal4-SF-1 LBD, luciferase luminescence; CHO-K1 Gal4-SF-1 LBD luciferase reporter; % increase over DMSO SF-1-specific signal; activation, % at 10 µM; actives 1.9% (n = 65,000); AID 522, 2006;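 active = activation above the mean activation of all tested compounds plus 3 SD, cut at about 50% in these data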
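Test system: CHO-K1 cells with Gal4–hSF-1 LBD chimera plus Gal4-driven luciferase; Input: 4,000 cells/well; Compound: 10 µM only; Times: 20 h compound treatment, 37 °C; Measured by: steady-glow luciferase luminescence, read after 15 min reagent incubation; Measure: percent activation versus DMSO; Control set: DMSO and mock-transfected background; Replicates: one test per compound.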
ERa SRC1 inh = ERα–SRC-1 coactivator interaction inhibitors, primary screen, biochemical, TR-FRET, ERα LBD, estradiol-bound | TR-FRET ER-alpha LBD / SRC-1 peptide | inhibition, % at 25.6 µM | actives 1.7% (n = 86,000); in the data active = inhibition above about 50%;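 note: 0% = receptor plus peptide control and 100% = peptide only without receptor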
PTK2B oligo ant = antagonists of Pyk2 self-association, primary screen, Q293 cells, FERM NanoBiT luminescence, HTS; z-score (the deposit names both 25 µM and 10 µM); Protein-tyrosine kinase 2-beta (Homo sapiens), Q14289; actives 0.83% (n = 99,000); stronger effect = lower value;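 active = Z-score of -3 or lower, scaled per plate to the spread of control and sample wells; inactive = z-score above -3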;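 note: negative z-score means lost luminescence so less FERM oligomerization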
The depositor's hits bear a star; [ ] = dose if it differs, or a comment.

For COC(=O)c1ccc(/C=N\NC(=O)c2ccc(C)cc2Cl)cc1 the results were PTK2B oligo ant -0.21.
For CCOC(=O)c1ccccc1NC(=O)CSc1nnnn1C1CCCCC1 the results were ERb SRC1 inh 2, ERa coact pot 96, RORA act 54*, SF-1 act 5, ERa SRC1 inh 13 and PTK2B oligo ant -0.9.
O=C(Nc1ccc(N2CCN(C(=O)c3ccco3)CC2)c(Cl)c1)c1cc2ccccc2o1 was read as ERb SRC1 inh -12, ERa coact pot 130, RORA act -24, SF-1 act -11, ERa SRC1 inh -17 and PTK2B oligo ant -3.1*.
Screening Cc1c(C)n(C(=O)CN2CCN(c3ccccc3)CC2)c2ccccc12 returned ERb SRC1 inh -32, ERa coact pot 108, ERa SRC1 inh 1 and PTK2B oligo ant 1.
`COc1ccc(-c2coc3cc(OC)cc(O)c3c2=O)cc1` gave ERb SRC1 inh -6, ERa coact pot 61, ERa SRC1 inh 7 and PTK2B oligo ant 1.
Cc1cc2c(ncn2C)c(NS(=O)(=O)c2cc(Cl)ccc2Cl)c1C was read as PTK2B oligo ant 0.29.
For CCOC(=O)c1ccccc1NC(=O)c1cc2sccc2n1C the results were ERb SRC1 inh 2, ERa coact pot 141, RORA act 12, SF-1 act -6, ERa SRC1 inh -8 and PTK2B oligo ant 1.
CC(=O)Nc1ccc(-c2nc3c(C)cccc3[nH]2)cc1 was read as ERb SRC1 inh -4, ERa coact pot 118, RORA act -4, SF-1 act 99*, ERa SRC1 inh 8 and PTK2B oligo ant 0.69.
For O=C(Nc1cccc(C(F)(F)F)c1)N(Cc1ccc(Cl)cc1)CC(O)C(F)(F)F (configuration not stated) the results were PTK2B oligo ant -0.06.
COc1ccc(C)cc1-n1nnnc1SCc1nc2ccccc2s1 was read as ERb SRC1 inh 0, ERa coact pot 127, RORA act 50*, SF-1 act 110*, ERa SRC1 inh 0 and PTK2B oligo ant -2.8.
For Cc1cc(C(=O)Nc2sc3c(c2C#N)CCC(C)C3)no1 (configuration not stated) the results were ERb SRC1 inh 14, ERa coact pot 101, RORA act 53*, SF-1 act 97*, ERa SRC1 inh 4 and PTK2B oligo ant 1.6.
For COc1ccc(-n2ncc3c(NCCN4CCOCC4)ncnc32)cc1 the results were ERb SRC1 inh 13, ERa coact pot 109, ERa SRC1 inh 9 and PTK2B oligo ant 1.1.
For Cc1ccc(S(=O)(=O)Cc2ccc(C(=O)NCc3ccc4c(c3)OCO4)o2)cc1 the results were ERb SRC1 inh 43, ERa coact pot 62, RORA act -1, SF-1 act -20, ERa SRC1 inh 51* and PTK2B oligo ant 1.
`O=C(CSc1ncn[nH]1)Nc1nnc(-c2ccccc2)s1` gave ERb SRC1 inh 11, ERa coact pot 82, RORA act 56*, SF-1 act -16 and ERa SRC1 inh 6.
For Fc1cccc(CSc2nc3ccncc3[nH]2)c1 the results were ERb SRC1 inh -3, ERa coact pot 118, RORA act 25, SF-1 act 51* and ERa SRC1 inh 0.
CSc1nc2nccc(-c3ccc(-c4ccccc4)cc3)n2n1 was read as ERb SRC1 inh 13, ERa coact pot 220*, ERa SRC1 inh 40 and PTK2B oligo ant -0.53.
Fc1cc(F)c2nc(N3CCCCC3)sc2c1 was read as ERb SRC1 inh 13, ERa coact pot 110, RORA act 32, SF-1 act 65*, ERa SRC1 inh 13 and PTK2B oligo ant 0.72.
For COCc1cc(C)nc(SCC(=O)Nc2ccc(C)c(C)c2)c1C#N the results were ERb SRC1 inh 3, ERa coact pot 208*[fluorescence artefact?], RORA act 33, SF-1 act 47, ERa SRC1 inh -7 and PTK2B oligo ant -0.57.
O=c1c2ccccc2nc2n1CCCCC2 was read as ERb SRC1 inh -9, ERa coact pot 115, RORA act -15, SF-1 act -11, ERa SRC1 inh -8 and PTK2B oligo ant 3.2.
`CC(C)C(=O)Nc1cccc(NC(=O)c2cc3ccccc3o2)c1` gave ERb SRC1 inh -11, ERa coact pot 104, RORA act 12, SF-1 act 35, ERa SRC1 inh -46 and PTK2B oligo ant -0.43.
O=C(Cn1nc(Cl)nc1Cl)c1cc2ccccc2oc1=O was read as ERb SRC1 inh 37, ERa coact pot 81, RORA act -10, SF-1 act -15, ERa SRC1 inh 55*[fluorescence artefact?] and PTK2B oligo ant -0.36.
COc1ccc(C2=NOC(C(=O)NCCCn3ccnc3)C2)cc1 (configuration not stated) was read as ERb SRC1 inh 1, ERa coact pot 109, ERa SRC1 inh -4 and PTK2B oligo ant -0.17.
Screening COc1ccc(N2CCN(C(=O)Cn3c(=O)[nH]c4ccsc4c3=O)CC2)cc1 returned ERb SRC1 inh -2, ERa coact pot 101, RORA act -6, SF-1 act 13, ERa SRC1 inh 4 and PTK2B oligo ant -0.01.
Screening CCOC(=O)c1c(C=O)c(C)n(Cc2ccc(Cl)cc2)c1C returned ERb SRC1 inh 12, ERa coact pot 81, ERa SRC1 inh 3 and PTK2B oligo ant -3.2*.
O=C(O)CCSc1nnc(-c2cccnc2)n1-c1ccccc1 was read as ERb SRC1 inh -5, ERa coact pot 113, ERa SRC1 inh 6 and PTK2B oligo ant 0.27.
`COc1cc2[nH]c(=O)n(CCC(=O)N3CCN(c4cc(Cl)ccc4C)CC3)c(=O)c2cc1OC` gave ERb SRC1 inh 43, ERa coact pot 40, RORA act 17, SF-1 act -5, ERa SRC1 inh 88*[fluorescence artefact?] and PTK2B oligo ant -1.6.
Cc1ccc(S(=O)(=O)NCCC(=O)NC2CCCC2)cc1 was read as ERb SRC1 inh -3, ERa coact pot 92, RORA act -3, SF-1 act 9, ERa SRC1 inh 8 and PTK2B oligo ant 0.08.
Screening O=C(NCCO)C1(c2ccc(Cl)cc2)CCCC1 returned PTK2B oligo ant -0.01.
Screening O=C(NCCSCc1ccco1)Nc1cccc(Cl)c1 returned ERb SRC1 inh 11, ERa coact pot 85, RORA act 13, SF-1 act 11, ERa SRC1 inh 17 and PTK2B oligo ant -0.59.
